Compound activity from PubChem.
FLuc stim CS: affects firefly luciferase, flagging false hits in luciferase stimulation screens; 200,000 tested, under 10 active; activation factor at 10 µM; ATPlite luciferase biochemical, luminescence, 10 min; 0 = ATP-free wells, 1 = DMSO control;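 active = luciferase activation factor, scaled between plate controls, of at least 2 with compound at 10 µM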
Target sequence (P08659 whole entry, looked up): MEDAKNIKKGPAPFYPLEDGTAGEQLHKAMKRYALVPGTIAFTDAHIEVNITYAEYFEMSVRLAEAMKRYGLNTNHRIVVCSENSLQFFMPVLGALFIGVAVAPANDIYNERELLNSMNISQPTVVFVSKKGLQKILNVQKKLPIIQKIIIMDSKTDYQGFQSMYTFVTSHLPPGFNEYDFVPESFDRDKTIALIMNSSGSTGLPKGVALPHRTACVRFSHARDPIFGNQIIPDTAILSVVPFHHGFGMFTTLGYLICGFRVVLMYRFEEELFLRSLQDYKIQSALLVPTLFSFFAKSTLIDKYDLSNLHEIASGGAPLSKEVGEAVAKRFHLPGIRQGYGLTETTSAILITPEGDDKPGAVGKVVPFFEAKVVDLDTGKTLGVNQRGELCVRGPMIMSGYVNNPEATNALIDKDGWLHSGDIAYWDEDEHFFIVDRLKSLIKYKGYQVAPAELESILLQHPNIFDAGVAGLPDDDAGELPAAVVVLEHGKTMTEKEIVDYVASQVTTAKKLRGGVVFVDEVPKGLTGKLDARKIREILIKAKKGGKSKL
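test system = cell-free luciferase reagent | medium = PBS as buffer for the ATP substrate | dosing = test compounds dosed from 2 mM stocks in 100% DMSO | incubation = 10 min at ambient temperature | detection = luminescence measurement of luciferase light output | benchmarks = low control with PBS replacing ATP, high control enzyme plus ATP without compound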
Pf gametocyte: inhibitors of late stage P. falciparum gametocyte viability | P. falciparum stage V gametocytes, ATP luminescence, 24 h | inhibition, % at 10.9 µM | 150,000 compounds, 0.065% hits | AID 743093;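 active = inhibition above the mean plus 3 SD of compounds within the control limits, set per campaign, cut at about 38% in these data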
APP 5'UTR act: APP 5'UTR luciferase reporter activation. SH-SY5Y APP 5'UTR luciferase reporter, luminescence; zero percent = DMSO vehicle wells. activation, % at 2 µM. 190,000 compounds, 1% hits;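 active = activation above a set limit, based on mean plus 3 SD of controls, cut at about 140% in these data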
STAT1 activator: increases IFN-gamma driven STAT1 reporter signal. NIH 3T3 STAT1-luciferase reporter, luminescence; 100% = IFN-gamma alone, no compound. activation (% of control), % at 5.5 µM. 200,000 compounds, 2.6% hits. AID 932;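 active = activation above the screen-wide mean activation plus 3 SD, cut at about 130% in these data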
FLuc inhib CS: inhibits firefly luciferase, flagging false hits in luciferase inhibition screens. ATPLite firefly luciferase biochemical luminescence, 10 min. P08659. 200,000 compounds, 1.5% hits. inhibition, % at 10 µM;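 active = inhibition above about 50% when tested at 10 µM, limit read from the data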
NF-kB expr up: compounds increasing NF-kB expression in human neuronal cells; 190,000 compounds, 1.6% hits; fold change at 12.5 µM; NF-kB reporter expression; stronger effect = higher value; AID 1239; in the data active = fold change above about 3.3
Each line names hits and unclear results; the compound was inactive in the other large screens. Most compounds without a hit are left out; they make up all but 3.5% or so of the library.

CC(=O)N1CCc2cc(NC(=O)c3ccc(C)cc3)ccc21	STAT1 activator 131, FLuc inhib CS 73, NF-kB expr up 3.6 (no result: Pf gametocyte)
Clc1ccccc1Cn1nnc(-c2ccccc2)n1	STAT1 activator 141
COc1cccc(CNc2ccc(Br)cn2)c1O	APP 5'UTR act 152, FLuc inhib CS 62, NF-kB expr up 6.3
Cn1c(=Nc2ccccc2)sc2ccccc21	none
COc1cc(C)c(Br)cc1S(=O)(=O)N1CCCC1	none
C=CCN1C(=O)S/C(=C\c2ccc(N3CCOCC3)cc2C)C1=O	none (no result: Pf gametocyte)
Fc1ccc(OCc2nc(-c3ccc(Br)o3)no2)c(F)c1	none (no result: Pf gametocyte)
O=C(NC(=S)Nc1ccc(S(=O)(=O)Nc2ncccn2)cc1)c1ccc(Br)cc1	none
COc1ccc(/C=N/NC(=O)c2cccc(COCC(F)(F)C(F)F)c2)cc1	none
Oc1ccc(Nc2nc(-c3ccc4ccccc4c3)cs2)cc1	none (no result: Pf gametocyte)
O=C(CCCCCNC(=O)c1ccccc1Cl)N/N=C/c1ccco1	none
COc1ccccc1C/C(N)=N/OC(=O)c1ccc2c(c1)OCO2	none
Cc1ccc2nsnc2c1NC(=O)Cc1ccc(Cl)cc1	none (no result: Pf gametocyte)
COc1ccc(C)cc1NC(=O)NCc1ccccc1F	FLuc inhib CS 68 (no result: Pf gametocyte)
CC1(C)CC(=O)C2=C(C1)OC1=C(C(=O)CC(C)(C)C1)C2c1ccc(O)cc1O	NF-kB expr up 6.2 (no result: Pf gametocyte)
O=C(CN1CCOCC1)Nc1nc2ccc(Br)cc2s1	none
CCCCCCSc1ccc([C@@H]2[C@H]3C(=O)N(CC)C(=O)[C@H]3[C@]3(C(=O)OC)CCCN23)cc1	none (no result: FLuc stim CS, APP 5'UTR act, STAT1 activator, FLuc inhib CS, NF-kB expr up)
COc1ccc(-c2nnc(N)s2)cc1	none
CC(=O)c1c(C)[nH]c(C(=O)COC(=O)CCCOc2ccccc2)c1C	none
Cc1onc(-c2c(Cl)cccc2Cl)c1COC(=O)c1ccc(Cl)cc1	none (no result: FLuc stim CS, APP 5'UTR act, STAT1 activator, FLuc inhib CS, NF-kB expr up)
Cc1cc(C(=O)N/N=C/c2ccc(O)c(O)c2O)c(C)n1-c1ccccc1	FLuc inhib CS 70.1
O=C(O)C(=O)/C(=C\c1cccc2ccccc12)c1ccc2ccccc2n1	none (no result: Pf gametocyte)
CNc1ccc(/C=C(\C#N)c2ccccn2)cc1[N+](=O)[O-]	STAT1 activator 139
Cc1ccccc1-n1nc(C)c(N=O)c1N	none
CCCOc1ccc(-c2nnc(N)s2)cc1	FLuc inhib CS 60 (no result: Pf gametocyte)
Cc1cc(NC(=O)c2noc3c2CCc2ccccc2-3)n(-c2ccccc2)n1	none (no result: Pf gametocyte)
C/C(=N\Nc1nc2ccccc2[nH]1)c1cc2ccccc2o1	FLuc inhib CS 78.4
CCOc1ccc(-c2nnc(-c3ccc(OC)cc3)o2)cc1	none
COc1cc(/C=N/n2cnnc2)ccc1OCc1ccc(C)cc1	none (no result: Pf gametocyte)
O=Cc1ccc(-c2nc3ccccc3s2)o1	APP 5'UTR act 143, STAT1 activator 130 (no result: Pf gametocyte)
CC(=O)Nc1sc2c(c1C(N)=O)CCC2	none
CCCCOC(=O)Nc1nnc(C(C)C)s1	STAT1 activator 130
O=C(Nc1ccccc1)Nc1ccc(C(=O)N2CCCC2)cc1	APP 5'UTR act 185.9, FLuc inhib CS 87.3
Cc1ccc(-c2noc(-c3ccccc3F)n2)cc1	APP 5'UTR act 174, STAT1 activator 132, FLuc inhib CS 57, NF-kB expr up 6
O=C1CCOc2cc(OCc3ccccc3)ccc21	STAT1 activator 133.9, NF-kB expr up 6.3
Clc1ccc(-n2nnc(-c3cccnc3Cl)n2)cn1	STAT1 activator 134 (no result: Pf gametocyte)
Cc1cc(OCCN2CCC(Cc3ccccc3)CC2)ccc1[N+](=O)[O-]	none (no result: FLuc stim CS, APP 5'UTR act, STAT1 activator, FLuc inhib CS, NF-kB expr up)
COc1cccc(/C=C/C(=O)Nc2ccc(OC)nc2)c1	none
CCOC(=O)Cc1c(C)nc2c(-c3cccc(Br)c3)cnn2c1C	none
CC(=O)c1c(C)[nH]c(C(=O)NCCc2ccccc2)c1C	STAT1 activator 149.2, NF-kB expr up 3.44
O=C1C=C(c2ccc(CO)cc2)C[C@@H](c2ccc3c(c2)OCO3)C1	none (no result: FLuc stim CS, APP 5'UTR act, STAT1 activator, FLuc inhib CS, NF-kB expr up)
Cc1ccc2c(c1)Cc1nc3ccccc3nc1-2	FLuc inhib CS 87 (no result: Pf gametocyte)
O=C(NC(=S)Nc1ccc2c(c1)OCO2)c1ccccc1	APP 5'UTR act 170, STAT1 activator 146, NF-kB expr up 7.3 (no result: Pf gametocyte)
COc1ccc(C(=O)O/N=C(\N)c2ccccc2)c(OC)c1	APP 5'UTR act 187.6
O=C(N/N=C/c1ccc([N+](=O)[O-])cc1)c1[nH]ncc1Br	STAT1 activator 131.1, FLuc inhib CS 59.6 (no result: Pf gametocyte)
CC(C)c1ccc(C2CC(c3ccc(Br)cc3)=NN2C(N)=S)cc1 (stereo unspecified)	none
OC(COCCOc1ccc(Br)cc1)CN1CCN(Cc2ccccc2)CC1 (stereo unspecified)	none
Cc1ccccc1-n1c(C)nnc1SCc1nc2ccccc2s1	APP 5'UTR act 141.3, STAT1 activator 132.3
Cc1cccc(/C(N)=N/OC(=O)c2ccc(Br)o2)c1	STAT1 activator 132.5, FLuc inhib CS 66.9
Cc1[nH]c2ccccc2c1C(=O)CSC(=S)N1CCCCC1	STAT1 activator 144, FLuc inhib CS 55
Cc1cc(/C=C2\Cc3ccccc3C2=O)c(C)n1-c1ccccc1	FLuc inhib CS 91
C/C(=N/NC(=O)c1ccco1)c1cccc(NC(=O)c2ccc(C)s2)c1	FLuc inhib CS 69
Cc1ccccc1-n1c(C)cc(/C=C2/C(=N)N3C(c4ccccc4)=CSC3=NC2=O)c1C	none
Cc1cc(N2CCCC2)ccc1/C=C1\NC(=S)N(C)C1=O	STAT1 activator 129.3
Nc1nc(-c2ccc3c(c2)OCCO3)cs1	none (no result: Pf gametocyte)
COc1cc(/C=N/NC(=O)c2cccnc2)ccc1OCC(=O)Nc1ccccc1Cl	STAT1 activator 136
COc1ccccc1OCC(=O)Nc1ccc(-c2nnc(-c3ccco3)o2)cc1	none
COc1ccc(/C=N/N=C(\N)c2nonc2N)cc1OC	STAT1 activator 141
COc1ccc(-c2coc3cc(O)ccc3c2=O)cc1OC	none
O=C1NC(=S)N/C1=C\c1ccc(N2CCOCC2)cc1	FLuc inhib CS 78.4
COc1ccccc1N=Cc1nc(-c2ccccc2)oc1OC(C)=O	none (no result: Pf gametocyte)
Cc1cc(C(=O)Cn2nc(C(=O)O)c3ccccc3c2=O)c(C)n1-c1ccc(F)cc1	FLuc inhib CS 76
O=C(/C=C/Nc1ccccc1C(F)(F)F)c1ccco1	APP 5'UTR act 228, FLuc inhib CS 89, NF-kB expr up 6.7
CN1CCN(/C=N/c2sc3c(c2C#N)CCCCC3)CC1	STAT1 activator 146 (no result: Pf gametocyte)
Oc1ccc(-c2csc(-c3cccnc3)n2)c(O)c1	FLuc inhib CS 53.4
CCSc1cc(C)nc2c(-c3ccccc3)cnn12	none (no result: FLuc stim CS, APP 5'UTR act, STAT1 activator, FLuc inhib CS, NF-kB expr up)
CC(=O)Nc1cccc(-c2nc3ccccc3s2)c1	STAT1 activator 148
Cc1cccc(Nc2ncc3c(n2)CC(C)CC3=O)c1 (stereo unspecified)	STAT1 activator 135.4
CCOC(=O)/C(N=Nc1ccc2c(c1)OCO2)=C(\C)O	STAT1 activator 137.0
CCOc1ccc(-c2nnc(NC3=NCCCCC3)o2)cc1	NF-kB expr up 4.1 (no result: Pf gametocyte)
CN(C)c1ccc(C(=S)NC2CCCCC2)cc1	STAT1 activator 131.7, NF-kB expr up 3.35
CC(C)CN1CCC(=O)N([C@H](COc2ccccc2)c2ccccc2)CC1	none (no result: FLuc stim CS, APP 5'UTR act, STAT1 activator, FLuc inhib CS, NF-kB expr up)
